Published values pooled from the literature.
Matrix: plasma

`CC(C)[C@](O)(c1ccc2cc(OC(F)F)c(OC(F)F)cc2c1)c1c[nH]nn1` has an AUC(0-inf) of 54700 ng·h/mL (female human; oral, 600 mg, single dose).
For `CC(C)(Sc1ccncc1-c1ccc(C#N)c2ccccc12)C(=O)O`, the AUC(0-inf) was 92.8 ng·h/mL (male human; oral, 5 mg, single dose, fed, healthy volunteers).
`C=C(F)C(=O)N1CCN(c2nc(OC[C@@H]3CCCN3C)nc3c2CCN(c2cccc4cccc(Cl)c24)C3)C[C@@H]1CC#N` gave an AUC(0-inf) of 37100 ng·h/mL (human; oral, 600 mg, single dose, fasted).
`CS(=O)(=O)CCC#N` has an AUC(0-inf) of 930000 ng·h/mL (human; oral, 1000 mg, single dose, fasted).
For `CCCCC[C@H](O)CC[C@@H]1[C@H]2Cc3cccc(OCC(=O)O)c3C[C@H]2C[C@H]1O`, the AUC(0-inf) was 0.34 ng·h/mL (human; inhaled, 18 µg, single dose, healthy volunteers).
`CNC(=O)c1ccccc1Sc1ccc2c(/C=C/c3ccccn3)n[nH]c2c1` gave an AUC(0-inf) of 197 ng·h/mL (human; oral, 5 mg, single dose, fasted).
For `CO[C@H]1/C=C\C=C(/C)C(=O)NC2=CC(=O)C(NCCN(C)C)=C(C[C@@H](C)C[C@H](OC)[C@H](O)[C@@H](C)/C=C(\C)[C@@H]1OC(N)=O)C2=O`, the AUC(0-inf) was 1220 ng·h/mL (human; intravenous, 12 mg/m², patients, infusion).
With `CC(C)(O)c1ccccc1-c1ccc2[nH]c(/C=C/c3ccc(C(F)(F)F)cc3)nc2c1` the AUC(0-inf) was 5690 ng·h/mL (male human; oral, 30 mg, single dose, fasted).
For `CO[C@H]1CC[C@H](N2C(=O)CNc3ncc(-c4ccc(C(C)(C)O)nc4)nc32)CC1`, the AUC(0-inf) was 378 ng·h/mL (human; oral, 15 mg, patients).
`COc1ccc(-n2nc(C(N)=O)c3c2C(=O)N(c2ccc(N4CCCCC4=O)cc2)CC3)cc1` has an AUC(0-inf) of 4740 ng·h/mL (male human; oral, 50 mg, single dose).
With `C[C@@]1(c2cc(NC(=O)c3ccc(C#N)cn3)ccc2F)C=CSC(N)=N1` the AUC(0-inf) was 1040 ng·h/mL (human; oral, 10 mg, single dose).
For `COc1ccc2[nH]c([S+]([O-])Cc3ncc(C)c(OC)c3C)nc2c1` (stereo not shown), the AUC(0-inf) was 2.46 ng·h/mL (male human; oral, 100 µg).
`Cn1cc(-c2ccc(S(=O)(=O)[C@@H]3C[C@@H](C(=O)NC4(C#N)CC4)N(C(=O)C4(C(F)(F)F)CC4)C3)c(C(F)(F)F)c2)cn1` has an AUC(0-inf) of 10600 ng·h/mL (human; oral, 100 mg, single dose, fasted, healthy volunteers).
For `CN(C)CCCNC(=O)/C(=C/CCCCC(=O)NO)COc1cccc2ccccc12`, the AUC(0-inf) was 37500 ng·h/mL (human; intravenous, 250 mg/m², single dose).
With `COC(=O)N[C@@H](C)CNc1nccc(-c2cn(C(C)C)nc2-c2cc(Cl)cc(NS(C)(=O)=O)c2F)n1` the AUC(0-inf) was 1880 ng·h/mL (human; oral, 50 mg, single dose).
With `CCOc1cc2ncc(C#N)c(Nc3ccc(OCc4ccccn4)c(Cl)c3)c2cc1NC(=O)/C=C/[C@H]1CCCN1C` the AUC(0-inf) was 386 ng·h/mL (human; oral, 80 mg, single dose).
The AUC(0-inf) of `CCc1nc2c(C)cc(N3CCN(CC(=O)N4CC(O)C4)CC3)cn2c1N(C)c1nc(-c2ccc(F)cc2)c(C#N)s1` is reported as 2400 ng·h/mL (human; oral, 60 mg, single dose, fed, healthy volunteers).
`CC(=O)Oc1ccccc1C(=O)O` has an AUC(0-inf) of 7690 ng·h/mL (human; oral, 650 mg, healthy volunteers).
With `Nc1ccc(-c2nc([C@H]3CCc4cc(-c5cc(Cl)ccc5-n5cnnn5)cc(=O)n43)c(F)[nH]2)c(F)n1` the AUC(0-inf) was 15900 ng·h/mL (human; oral, 80 mg, single dose, fed).
`CC(C)n1cc(C#N)c2cc(-n3cc(C(=O)O)cn3)ccc21` has an AUC(0-inf) of 44300 ng·h/mL (human; oral, 200 mg, single dose, fed).
For `O=C(/C=C/c1cccc(S(=O)(=O)Nc2ccccc2)c1)NO`, the AUC(0-inf) was 72800 ng·h/mL (human; intravenous, 1900 mg/m², patients).
For `O=C(Nc1c(Cl)cncc1Cl)c1ccc(OC(F)F)c(OCC2CC2)c1`, the AUC(0-inf) was 81.4 ng·h/mL (human; oral, 0.375 mg, multiple doses, once daily).
With `CCc1cnn2c(NCc3ccc[n+]([O-])c3)cc(N3CCCC[C@H]3CCO)nc12` the AUC(0-inf) was 796 ng·h/mL (human; intravenous, 9 mg/m², patients).
The AUC(0-inf) of `COc1ccc([C@@H]2CN(C(=O)[C@@H](O)CO)C[C@@]2(C)[C@@H](C)O)cc1OC1CN(c2ccc(C)cn2)C1` is reported as 1850 ng·h/mL (human; oral, 5 mg, single dose, healthy volunteers).
For `CCCOc1ccc([C@H]2CNC(=O)N2c2ccc3[nH]cnc3c2)cc1`, the AUC(0-inf) was 2310 ng·h/mL (human; oral, 200 mg, single dose, fed, healthy volunteers).
